Experiments:
BT-549 = assay: Growth inhibition of human BT549 cells at 10 uM after 7 days by celltiter-glo assay; format: functional; details: BT-549, 168 h, read-out: GI
[1] = Growth inhibition of human Hs 578T cells at 10 uM after 7 days by celltiter-glo assay; format: functional; details: 168 h, read-out: GI
SN12C = assay: Growth inhibition of human SN12C cells at 10 uM after 7 days by celltiter-glo assay; format: functional; details: 168 h, read-out: GI
CAKI-1 = assay: Growth inhibition of human Caki1 cells at 10 uM after 7 days by celltiter-glo assay; format: functional; details: CAKI-1, 168 h, read-out: GI
OVCAR-3 = assay: Growth inhibition of human OVCAR-3 cells at 10 uM after 7 days by celltiter-glo assay; format: functional; details: OVCAR-3, 168 h, read-out: GI
SK-MEL-5 = assay: Growth inhibition of human SK-MEL-5 cells at 10 uM after 7 days by celltiter-glo assay; format: functional; details: SK-MEL-5, 168 h, read-out: GI
MDA-MB-435 = assay: Growth inhibition of human MDA-MB-435 cells at 10 uM after 7 days by celltiter-glo assay; format: functional; details: MDA-MB-435, 168 h, read-out: GI
LOX IMVI = assay: Growth inhibition of human LOXIMVI cells at 10 uM after 7 days by celltiter-glo assay; format: functional; details: 168 h, read-out: GI
PC-3 = assay: Growth inhibition of human PC3 cells at 10 uM after 7 days by celltiter-glo assay; format: functional; details: PC-3, 168 h, read-out: GI
SNB-19 = assay: Growth inhibition of human SNB19 cells at 10 uM after 7 days by celltiter-glo assay; format: functional; details: SNB-19, 168 h, read-out: GI
SF-295 = assay: Growth inhibition of human SF295 cells at 10 uM after 7 days by celltiter-glo assay; format: functional; details: SF-295, 168 h, read-out: GI
SW-620 [2] = assay: Growth inhibition of human SW620 cells at 10 uM after 7 days by celltiter-glo assay; format: functional; details: SW-620, 168 h, read-out: GI
HCT-116 [3] = assay: Growth inhibition of human HCT116 cells at 10 uM after 7 days by celltiter-glo assay; format: functional; details: HCT-116, 168 h, read-out: GI
HCC 2998 = assay: Growth inhibition of human HCC2998 cells at 10 uM after 7 days by celltiter-glo assay; format: functional; details: HCC 2998, 168 h, read-out: GI
NCI-H522 = assay: Growth inhibition of human NCI-H522 cells at 10 uM after 7 days by celltiter-glo assay; format: functional; details: NCI-H522, 168 h, read-out: GI
NCI-H226 [4] = assay: Growth inhibition of human NCI-H226 cells at 10 uM after 7 days by celltiter-glo assay; format: functional; details: NCI-H226, 168 h, read-out: GI
HOP-62 = assay: Growth inhibition of human HOP62 cells at 10 uM after 7 days by celltiter-glo assay; format: functional; details: HOP-62, 168 h, read-out: GI
A549 [5] = assay: Growth inhibition of human A549 cells at 10 uM after 7 days by celltiter-glo assay; format: functional; details: A549, 168 h, read-out: GI
SR [6] = assay: Growth inhibition of human SR cells at 10 uM after 7 days by celltiter-glo assay; format: functional; details: 168 h, read-out: GI
[7] = Growth inhibition of human […] cells at 10 uM after 7 days by celltiter-glo assay; format: functional; details: 168 h, read-out: GI
MOLT-4 = assay: Growth inhibition of human MOLT4 cells at 10 uM after 7 days by celltiter-glo assay; format: functional; details: MOLT-4, 168 h, read-out: GI
SK-MEL-2 = assay: Growth inhibition of human SK-MEL-2 cells after 7 days by celltiter-glo assay; format: functional; details: SK-MEL-2, 168 h
A549 [8] = assay: Growth inhibition of human A549 cells expressing p53 after 7 days by celltiter-glo assay; format: functional; details: A549, 168 h
OVCAR-8 = assay: Growth inhibition of human OVCAR8 cells after 7 days by celltiter-glo assay; format: functional; details: OVCAR-8, 168 h
786-0 = assay: Growth inhibition of human 786-0 cells after 7 days by celltiter-glo assay; format: functional; details: 786-0, 168 h
A498 = assay: Growth inhibition of human A498 cells after 7 days by celltiter-glo assay; format: functional; details: A498, 168 h
TK-10 = assay: Growth inhibition of human TK10 cells after 7 days by celltiter-glo assay; format: functional; details: TK-10, 168 h
UO-31 = assay: Growth inhibition of human UO31 cells after 7 days by celltiter-glo assay; format: functional; details: UO-31, 168 h
MCF7 = assay: Growth inhibition of human MCF7 cells after 7 days by celltiter-glo assay; format: functional; details: MCF7, 168 h
[9] = Growth inhibition of human Hs 578T cells after 7 days by celltiter-glo assay; format: functional; details: 168 h
MDA-MB-468 = assay: Growth inhibition of human MDA-MB-468 cells after 7 days by celltiter-glo assay; format: functional; details: MDA-MB-468, 168 h
[10] = Growth inhibition of human p53 deficient Hep3B cells after 7 days by celltiter-glo assay; format: functional, Hep 3B2; details: 168 h
How it was run: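 Cells seeded at 500 per well in 384-well plates. Compounds came from 30 mM DMSO stocks, serially diluted and tested in quadruplicate. Incubation was 7 d at 37 °C under 5% CO2. Calcein AM (10 μM) and EthD-1 were added, followed by a fluorescence read. CellTiter-Glo lysis was then done for 10 min at room temperature, with a luminescence read. GI50 came from curve fitting.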

U-251 = assay: Growth inhibition of human U251 cells after 7 days by celltiter-glo assay; format: functional; details: U-251, 168 h
SW-620 [11] = assay: Growth inhibition of human SW620 cells after 7 days by celltiter-glo assay; format: functional; details: SW-620, 168 h
KM12 = assay: Growth inhibition of human KM12 cells after 7 days by celltiter-glo assay; format: functional; details: KM12, 168 h
HCT-116 [12] = assay: Growth inhibition of human HCT116 cells after 7 days by celltiter-glo assay; format: functional; details: HCT-116, 168 h
COLO 205 = assay: Growth inhibition of human COLO205 cells after 7 days by celltiter-glo assay; format: functional; details: COLO 205, 168 h
NCI-H322M = assay: Growth inhibition of human NCI-H322M cells after 7 days by celltiter-glo assay; format: functional; details: 168 h
NCI-H23 = assay: Growth inhibition of human NCI-H23 cells after 7 days by celltiter-glo assay; format: functional; details: NCI-H23, 168 h
NCI-H226 [13] = assay: Growth inhibition of human NCI-H226 cells after 7 days by celltiter-glo assay; format: functional; details: NCI-H226, 168 h
HOP-92 = assay: Growth inhibition of human HOP92 cells after 7 days by celltiter-glo assay; format: functional; details: HOP-92, 168 h
A549 [14] = assay: Growth inhibition of human A549 cells after 7 days by celltiter-glo assay; format: functional; details: A549, 168 h
SR [15] = assay: Growth inhibition of human SR cells after 7 days by celltiter-glo assay; format: functional; details: 168 h
CCRF-CEM = assay: Growth inhibition of human CCRF-CEM cells after 7 days by celltiter-glo assay; format: functional; details: 168 h

Compound `CON(CCCc1ccc(N(CCCl)CCCl)cc1)C1OC[C@@H](O)[C@@H]1O` (some centres undefined) has an inhibition of growth at 10 µM (BT-549) of 38.5%, an inhibition of growth at 10 µM [1] of 139% and an inhibition of growth at 10 µM (SN12C) of 54.2%. It also gave an inhibition of growth at 10 µM (CAKI-1) of 13.6%, an inhibition of growth at 10 µM (OVCAR-3) of 85.3% and an inhibition of growth at 10 µM (SK-MEL-5) of 79%. The inhibition of growth at 10 µM (MDA-MB-435) was 83%, the inhibition of growth at 10 µM (LOX IMVI) was 54.8% and the inhibition of growth at 10 µM (PC-3) was 72.5%. It also gave an inhibition of growth at 10 µM (SNB-19) of 65.8%, an inhibition of growth at 10 µM (SF-295) of 56.6% and an inhibition of growth at 10 µM (SW-620 [2]) of 68.1%. For the same compound, the inhibition of growth at 10 µM (HCT-116 [3]) was 69.4%, the inhibition of growth at 10 µM (HCC 2998) was 73.3% and the inhibition of growth at 10 µM (NCI-H522) was 52.4%. It also gave an inhibition of growth at 10 µM (NCI-H226 [4]) of 84.2%, an inhibition of growth at 10 µM (HOP-62) of 73.2% and an inhibition of growth at 10 µM (A549 [5]) of 69.7%. For the same compound, the inhibition of growth at 10 µM (SR [6]) was 48.7%, the inhibition of growth at 10 µM [7] was 15.9% and the inhibition of growth at 10 µM (MOLT-4) was 64.4%. It also gave a GI50 (SK-MEL-2) of 20.2 µM, a GI50 (A549 [8]) of 1.1 µM and a GI50 (OVCAR-8) of 9.13 µM. It also gave a GI50 (786-0) of 6.16 µM, a GI50 (A498) of 21.8 µM and a GI50 (TK-10) of 31.7 µM. It also gave a GI50 (UO-31) of 0.856 µM, a GI50 (MCF7) of 1.8 µM and a GI50 [9] of 24.7 µM. It also gave a GI50 (MDA-MB-468) of 7.25 µM, a GI50 [10] of 0.67 µM and a GI50 (U-251) of 13.1 µM. It also gave a GI50 (SW-620 [11]) of 12.4 µM, a GI50 (KM12) of 30 µM and a GI50 (HCT-116 [12]) of 14.5 µM. The GI50 (COLO 205) was 12.7 µM, the GI50 (NCI-H322M) was > 100 µM and the GI50 (NCI-H23) was 7.15 µM. It also gave a GI50 (NCI-H226 [13]) of 0.925 µM, a GI50 (HOP-92) of 4.03 µM and a GI50 (A549 [14]) of 12.2 µM. It also gave a GI50 (SR [15]) of 0.386 µM and a GI50 (CCRF-CEM) of 2.36 µM.

Reference: ChEMBL document CHEMBL1275392, “Assessment of chemoselective neoglycosylation methods using chlorambucil as a model” (2010)
